The subject of assay [1] is MCF7. The experiment in a line: In vitro cytotoxicity of compound against MCF-7 cell line expressed as percent of viable cells compared to untreated control at a concentration of 500 uM. As to conditions: Homo sapiens. Format: functional, cell-based. Put shortly: (§1)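 First screen: exponential-phase MCF-7 cells (DMEM with 25 mM HEPES, 10% FCS, 37 °C, 5% CO2), 250000/well, given the ferrocenium salt 5–500 μM continuously for 48 h from 24 h after seeding. MTT (5 mg/mL in saline) added for 60 min; formazan read at 570 nm with 690 nm correction. Percent viable versus untreated control; mean of three replications.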

Assay [2] has as its system MCF7. As to the kind of experiment: In vitro cytotoxicity of compound against MCF-7 cell line expressed as percent of viable cells compared to untreated control at a concentration of 5 uM. It is filed as functional, cell-based. The settings on record: Homo sapiens. The essentials:
as §1

In assay [3] the test system is MCF7. The experiment in a line: In vitro cytotoxicity of compound against MCF-7 cell line expressed as percent of viable cells compared to untreated control at a concentration of 50 uM. It is filed as functional, cell-based. The settings on record: Homo sapiens. The essentials: as §1
Assay [4] deals with MCF7. As to the kind of experiment: In vitro cytotoxicity of compound against MCF-7 cell line expressed as percent of viable cells compared to untreated control at a concentration of 100 uM. It is filed as functional, cell-based. As to conditions: Homo sapiens. The essentials:
as §1

Assay [5] has as its system MCF7. The experiment in a line: In vitro cytotoxicity of compound against MCF-7 cell line expressed as percent of viable cells compared to untreated control at a concentration of 10 uM. Format: functional, cell-based. The settings on record: Homo sapiens. The essentials:
as §1

In assay [6] the test system is MCF7. As to the kind of experiment: Concentration required to reduce to 50% the number of MCF-7 cells with respect to untreated control after exposure to compound for 24 h. It is filed as functional, cell-based, Homo sapiens. Put shortly: (§2)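 MCF-7 cells (DMEM with 25 mM HEPES, 2 mM L-glutamine, 10% FCS; 37 °C, 5% CO2) in exponential growth, 250000 cells/well, dosed after 24 h at 10, 50, 100, 500 μM for 2, 12, 24 or 48 h. Medium then replaced; MTT read at 570 nm (690 nm background) 5 days from start, versus time-matched washed control. IC50 from three replications.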

Assay [7] concerns MCF7. As to the kind of experiment: In vitro cytotoxicity against MCF-7 cell line expressed as percent of viable cells compared to untreated control at a concentration of 70 uM. Format: functional, cell-based. As to conditions: Homo sapiens. Put shortly:
(§3)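 Exponential-phase MCF-7 cells, grown in DMEM with 25 mM HEPES, 2 mM L-glutamine and 10% FCS at 37 °C and 5% CO2, were seeded at 250000 cells/well. After 24 h they got a single agent for 24 h at 10, 20, 35, 50 or 70 μM, then fresh medium. Viability was read by MTT (570 nm, 690 nm background) 5 days from treatment start, as % of untreated control.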

The test system of assay [8] is MCF7. As to the kind of experiment: In vitro cytotoxicity against MCF-7 cell line expressed as percent of viable cells compared to untreated control at a concentration of 10 uM. Format: functional, cell-based. As to conditions: Homo sapiens. The essentials: as §3
For assay [9], the system named is MCF7. As to the kind of experiment: In vitro cytotoxicity against MCF-7 cell line expressed as percent of viable cells compared to untreated control at a concentration of 20 uM. It is filed as functional, cell-based. The settings on record: Homo sapiens. Put shortly: as §3
Assay [10] concerns MCF7. The experiment in a line: In vitro cytotoxicity against MCF-7 cell line expressed as percent of viable cells compared to untreated control at a concentration of 35 uM. Format: functional, cell-based. The settings on record: Homo sapiens. The essentials: as §3
The subject of assay [11] is MCF7. As to the kind of experiment: In vitro cytotoxicity against MCF-7 cell line expressed as percent of viable cells compared to untreated control at a concentration of 50 uM. It is filed as functional, cell-based. The settings on record: Homo sapiens. Put shortly: as §3
Assay [12] has as its system MCF7. The experiment in a line: Concentration required to reduce to 50% the number of MCF-7 cells with respect to untreated control after exposure to compound for 48 h. Format: functional, cell-based, Homo sapiens. Put shortly: as §2
The subject of assay [13] is MCF7. The experiment in a line: Concentration required to reduce to 50% the number of MCF-7 cells with respect to untreated control after exposure to compound for 2 h. It is filed as functional, cell-based, Homo sapiens. Put shortly:
as §2

Assay [14] deals with MCF7. As to the kind of experiment: Concentration required to reduce to 50% the number of MCF-7 cells with respect to untreated control after exposure to compound for 12 h. Format: functional, cell-based, Homo sapiens. Put shortly: as §2
The subject of assay [15] is MCF7. As to the kind of experiment: In vitro cytotoxicity against MCF-7 cell line as percent of viable cells compared to control at a concentration of 20 uM. It is filed as functional, cell-based. As to conditions: Homo sapiens.
Assay [16] concerns MCF7. The experiment in a line: In vitro cytotoxicity against MCF-7 cell line as percent of viable cells compared to control at a concentration of 10 uM. It is filed as functional, cell-based. The settings on record: Homo sapiens.
In assay [17] the test system is MCF7. As to the kind of experiment: In vitro cytotoxicity against MCF-7 cell line expressed as percent of viable cells compared to untreated control at a concentration of 10 uM for 24 h. It is filed as functional, cell-based. The settings on record: Homo sapiens. Put shortly:
(§4)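 Viability in MCF-7 cells (DMEM, 25 mM HEPES, 10% FCS, 37 °C, 5% CO2) seeded 250000/well and treated after 24 h for 24 h. Medium then replaced with fresh; MTT formazan read at 570 nm minus 690 nm, 5 days after treatment start. Percent of the untreated control washed at the same time; mean of three independent experiments.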

Assay [18] deals with MCF7. The experiment in a line: In vitro cytotoxicity against MCF-7 cell line expressed as percent of viable cells compared to untreated control at a concentration of 50 uM for 24 h. The settings on record: Homo sapiens. Format: functional, cell-based. Put shortly: as §4
For assay [19], the system named is MCF7. As to the kind of experiment: In vitro cytotoxicity against MCF-7 cell line as percent of viable cells compared to control at a concentration of 5 uM. Format: functional, cell-based. As to conditions: Homo sapiens.
In assay [20] the test system is MCF7. As to the kind of experiment: In vitro cytotoxicity against MCF-7 cell line expressed as percent of viable cells compared to untreated control at a concentration of 500 uM for 24 h. Format: functional, cell-based. The settings on record: Homo sapiens. Put shortly:
as §4

Assay [21] has as its system MCF7. The experiment in a line: In vitro cytotoxicity against MCF-7 cell line as percent of viable cells compared to control at a concentration of 30 uM. As to conditions: Homo sapiens. Format: functional, cell-based.
For assay [22], the system named is MCF7. The experiment in a line: In vitro cytotoxicity against MCF-7 cell line as percent of viable cells compared to control at a concentration of 40 uM. The settings on record: Homo sapiens. It is filed as functional, cell-based.
In assay [23] the test system is MCF7. As to the kind of experiment: In vitro cytotoxicity against MCF-7 cell line as percent of viable cells compared to control at a concentration of 15 uM. The settings on record: Homo sapiens. It is filed as functional, cell-based.
Assay [24] deals with MCF7. As to the kind of experiment: In vitro cytotoxicity against MCF-7 cell line expressed as percent of viable cells compared to untreated control at a concentration of 100 uM for 24 h. Format: functional, cell-based. As to conditions: Homo sapiens. Put shortly: as §4

Consider “1,1'-dimethylferrocenium tetrafluoroborate”, for which the Viable cells is 17% in the assay on MCF7 [1]; 99% in the assay with MCF7 [2]; 93% with MCF7 [3]; 90% in the assay with MCF7 [4]; 100% in the assay on MCF7 [5].
BLEOMYCIN [listing 1 of 2 here]: the midpoint of inhibition in the assay on MCF7 [6], the IC50, lay at 53 µM.
With BLEOMYCIN [listing 2 of 2 here], the Viable cells turned out to be 51% with MCF7 [7]; 69% in the assay with MCF7 [8]; 65% with MCF7 [9]; 57% with MCF7 [10]; 48% in the assay on MCF7 [11].
DECAMETHYLFERROCENIUM TETRAFLUOROBORATE: the IC50 in the assay with MCF7 [12] stood at 35 µM; with MCF7 [13], 86 µM; in the assay on MCF7 [14], 74 µM; with MCF7 [6], 58 µM.
As to “FERROCENIUM TETRAFLUOROBORATE [listing 1 of 2 here]”, the IC50 in the assay on MCF7 [12] turned out to be 249 µM; in the assay on MCF7 [13], 308 µM; in the assay with MCF7 [14] it was 238 µM; in the assay on MCF7 [6], 256 µM.
In the case of “FERROCENIUM TETRAFLUOROBORATE [listing 2 of 2 here]”, the Viable cells was found to be 13% in the assay with MCF7 [1]; 100% in the assay with MCF7 [2]; 100% in the assay with MCF7 [3]; 99% in the assay with MCF7 [4]; 98% in the assay with MCF7 [5].
Regarding “FERROCENIUMBORONIC ACID TETRAFLUOROBORATE”, the Viable cells with MCF7 [1] came to 8%; in the assay with MCF7 [2], 102%; with MCF7 [3], 101%; with MCF7 [4] it was 98%; in the assay on MCF7 [5], 101%.
On to [sequence] ACID TETRAFLUOROBORATE, for which the Viable cells with MCF7 [1] amounted to 17%; in the assay on MCF7 [2], 100%; in the assay on MCF7 [3], 97%; in the assay on MCF7 [4], 97%; with MCF7 [5], 98%.
As to [sequence] TETRAFLUOROBORATE, the Viable cells was determined as 13% in the assay on MCF7 [15]; 88% with MCF7 [16]; 11% with MCF7 [1]; 100% with MCF7 [2]; 32% in the assay with MCF7 [3]; 99% in the assay with MCF7 [17]. Further, the Viable cells in the assay on MCF7 [4] turned out to be 10%; with MCF7 [18], 64%; with MCF7 [19] it was 94%; in the assay on MCF7 [20] it was 4%; with MCF7 [5], 88%; with MCF7 [21], 7%. Besides, the values for the Viable cells in the assay on MCF7 [22], in the assay with MCF7 [23] and in the assay on MCF7 [24] were 3%, 34% and 14%, respectively.

The values above are taken from ChEMBL document CHEMBL1135737, “Water stability and cytotoxic activity relationship of a series of ferrocenium derivatives. ESR insights on the radical production during the degradation process” (J Med Chem, 2002).
